Results from different studies.
Compare with care: the assays were run in different laboratories.
Target: Mitogen-activated protein kinase kinase kinase kinase 3 (MAP4K3, Homo sapiens, UniProt Q8IVH8)
Sequence (Q8IVH8 1-894, as in one of the studies): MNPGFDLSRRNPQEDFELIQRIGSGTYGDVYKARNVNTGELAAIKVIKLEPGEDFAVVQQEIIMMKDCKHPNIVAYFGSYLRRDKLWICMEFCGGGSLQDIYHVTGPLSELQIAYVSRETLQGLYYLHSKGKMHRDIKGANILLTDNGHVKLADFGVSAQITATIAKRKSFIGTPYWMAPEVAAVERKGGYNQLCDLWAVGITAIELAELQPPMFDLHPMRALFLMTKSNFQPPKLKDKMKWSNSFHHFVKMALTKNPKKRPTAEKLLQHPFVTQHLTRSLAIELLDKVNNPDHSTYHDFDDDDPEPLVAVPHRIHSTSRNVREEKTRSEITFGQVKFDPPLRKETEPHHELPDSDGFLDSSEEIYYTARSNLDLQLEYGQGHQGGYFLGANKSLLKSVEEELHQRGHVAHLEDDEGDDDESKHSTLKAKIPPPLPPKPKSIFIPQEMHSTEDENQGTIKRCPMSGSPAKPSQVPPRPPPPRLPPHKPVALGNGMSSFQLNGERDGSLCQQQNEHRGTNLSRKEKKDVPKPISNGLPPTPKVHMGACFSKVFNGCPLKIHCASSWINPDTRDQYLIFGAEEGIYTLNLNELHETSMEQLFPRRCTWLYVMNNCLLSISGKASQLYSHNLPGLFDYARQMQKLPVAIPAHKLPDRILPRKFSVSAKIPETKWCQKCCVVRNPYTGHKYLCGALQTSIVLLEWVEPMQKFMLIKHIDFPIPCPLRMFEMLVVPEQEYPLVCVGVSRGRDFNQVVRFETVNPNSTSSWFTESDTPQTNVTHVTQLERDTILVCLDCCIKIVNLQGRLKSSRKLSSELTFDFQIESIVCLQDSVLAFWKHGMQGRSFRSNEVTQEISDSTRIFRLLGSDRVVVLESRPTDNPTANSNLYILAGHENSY

C#Cc1cc(-c2cc(Nc3nc(N[C@@H](C)c4ccc(F)cn4)ncc3Cl)n[nH]2)ccc1C=O
inhibition (enzyme activity; inhibitor; 0.2 µM): 45.4%

C=CC(=O)N1CCC([C@@H]2CCNc3c(C(N)=O)c(-c4ccc(Oc5ccccc5)cc4)nn32)CC1
inhibition (enzyme activity; inhibitor; 1 µM): 14%

Cc1ccc(NC(=O)c2ccnc(C(F)(F)F)c2)cc1-c1cc(OCCO)nc(N2CCOCC2)c1
remaining binding (binding; competition with immobilised ligand; 1 µM): 100%

CCCCC(=O)Nc1ccc(-c2ccc3ncn(CCC)c(=O)c3c2)cn1
remaining binding (binding; competition with immobilised ligand; 0.5 µM): 81%

C[C@H]1CC[C@H](n2c3cnccc3c3cnc(Nc4ccc5c(n4)CCN(C(=O)CO)C5)nc32)CC1
remaining binding (binding; competition with immobilised ligand; 1 µM): 100%

CO[C@@H]1[C@H](N(C)C(=O)c2ccccc2)C[C@H]2O[C@]1(C)n1c3ccccc3c3c4c(c5c6ccccc6n2c5c31)C(=O)NC4
inhibition (enzyme activity; inhibitor; 1 µM): 77%

COc1ccc2oc(-c3ccc4nc(N)oc4c3)c/c(=N\c3ccccc3NC(=O)CCN)c2c1
remaining binding (binding; 1 µM): 113%

C1=C/COCc2cc(ccc2OCCN2CCCC2)Nc2nccc(n2)-c2cccc(c2)COC/1
remaining signal (cell-free assay; 0.1 µM): 80%
